The text below walks through data of ChEMBL document CHEMBL4196210, “Depsipeptides Featuring a Neutral P1 Are Potent Inhibitors of Kallikrein-Related Peptidase 6 with On-Target Cellular Activity” (J Med Chem, 2018).

As a reminder, the Ki is a dissociation constant, usually derived from enzyme kinetics or from competition with a known ligand. A high value points to a looser hold on the target. By IC50 is commonly meant the midpoint of a concentration-inhibition curve. A word on the half-life: it is the time in which the quantity being followed falls by half.

Data set [1] deals with T1, Kallikrein-6 (Homo sapiens, UniProt Q92876). Kind of data set: Inhibition of human KLK6 expressed in baculovirus/insect cell line system using Abz-KLRSSKQ-EDDnp substrate.
The target in data set [2] is T2, Kallikrein-7 (Homo sapiens, UniProt P49862). Kind of data set: Inhibition of KLK7 (unknown origin) expressed in Pichia pastoris pre-incubated for 10 mins before Leu-Leu-Val-Tyr-AMC substrate addition and measured after 30 mins by fluorescence based assay. A digest of the protocol: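 KLK7 at 33 nM final in 100 mM phosphate, 0.01% Tween-20, pH 8.5, with inhibitor (1:3 dilutions) or 2% DMSO for 10 min at rt. Reaction started with Leu-Leu-Val-Tyr-AMC at 500 µM final. Fluorescence (ex 380/em 460) read every 60 s for 30 min. Triplicates.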
Target sequence in this assay (P49862 whole entry): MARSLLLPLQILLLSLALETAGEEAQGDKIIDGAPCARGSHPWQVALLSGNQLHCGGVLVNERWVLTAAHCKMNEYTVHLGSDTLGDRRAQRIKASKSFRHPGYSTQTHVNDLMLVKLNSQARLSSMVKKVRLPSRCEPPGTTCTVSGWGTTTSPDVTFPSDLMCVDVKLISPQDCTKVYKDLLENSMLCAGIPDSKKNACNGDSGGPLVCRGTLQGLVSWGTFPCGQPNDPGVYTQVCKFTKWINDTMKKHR

Data set [3] has as its target T3, Trypsin (Homo sapiens, UniProt P07477+P07478+P35030). As to the kind of experiment: Inhibition of trypsin (unknown origin) pre-incubated for 30 mins before N-Boc-FSR-AMC substrate addition and measured after 30 mins. The data set is classed as protein assay.
Data set [4] in a line: Stability in DMEM supplemented with 10% (v/v) fetal bovine serum at 10 uM at 37 degC assessed as half life by HPLC-MS method. It counts as physicochemical. Conditions: cattle, DMEM with 10% (v/v) fetal bovine serum. The method in brief: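 Compound at 10 µM (0.2% DMSO) in DMEM with 10% FBS, 2 mM L-glutamine and 1% penicillin/streptomycin, plus 10 µM triazole internal standard, held at 37 °C. Sampled hourly to 10 h, then at 24 h, by HPLC-MS in SIM mode for parent and hydrolysis product.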

Data set [5] concerns the target T4, Kallikrein-13 (Homo sapiens, UniProt Q9UKR3).
T4 sequence (Q9UKR3 whole entry): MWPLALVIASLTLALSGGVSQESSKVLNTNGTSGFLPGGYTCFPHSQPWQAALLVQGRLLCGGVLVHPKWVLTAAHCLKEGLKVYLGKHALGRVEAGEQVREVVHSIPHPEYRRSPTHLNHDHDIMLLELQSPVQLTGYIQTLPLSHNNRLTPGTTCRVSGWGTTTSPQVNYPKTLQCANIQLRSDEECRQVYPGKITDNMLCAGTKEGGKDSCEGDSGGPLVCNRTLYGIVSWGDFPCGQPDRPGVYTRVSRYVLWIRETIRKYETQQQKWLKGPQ
Kind of data set: Inhibition of KLK13 (unknown origin) expressed in Pichia pastoris pre-incubated for 10 mins before Boc-ValProArg-AMC substrate addition and measured after 30 mins by fluorescence based assay.

Data set [6] has as its target T5, Kallikrein-14 (Homo sapiens, UniProt Q9P0G3).
T5 sequence (Q9P0G3 whole entry): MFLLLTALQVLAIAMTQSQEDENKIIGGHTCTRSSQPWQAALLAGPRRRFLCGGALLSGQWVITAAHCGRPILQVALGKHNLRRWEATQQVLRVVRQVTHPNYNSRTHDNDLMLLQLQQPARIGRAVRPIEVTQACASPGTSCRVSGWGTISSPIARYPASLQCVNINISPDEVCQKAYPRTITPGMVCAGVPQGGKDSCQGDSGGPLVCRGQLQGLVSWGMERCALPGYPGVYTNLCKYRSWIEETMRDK
As to the kind of experiment: Inhibition of KLK14 (unknown origin) expressed in Pichia pastoris pre-incubated for 10 mins before Boc-ValProArg-AMC substrate addition and measured after 30 mins by fluorescence based assay.

For data set [7], the target named is T6, Kallikrein-8 (Homo sapiens, UniProt O60259).
T6 sequence (O60259 whole entry): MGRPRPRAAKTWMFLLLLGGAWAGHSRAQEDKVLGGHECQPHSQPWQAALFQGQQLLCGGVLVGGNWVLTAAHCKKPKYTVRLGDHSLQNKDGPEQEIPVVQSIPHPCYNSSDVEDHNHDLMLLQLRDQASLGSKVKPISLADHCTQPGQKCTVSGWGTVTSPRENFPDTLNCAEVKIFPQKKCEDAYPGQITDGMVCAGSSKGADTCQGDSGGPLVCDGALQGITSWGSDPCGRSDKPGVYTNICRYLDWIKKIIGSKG
Kind of data set: Inhibition of KLK8 (unknown origin) expressed in Pichia pastoris pre-incubated for 10 mins before Boc-ValProArg-AMC substrate addition and measured after 30 mins by fluorescence based assay.

For data set [8], the target named is T7, Kallikrein-5 (Homo sapiens, UniProt Q9Y337).
T7 sequence (Q9Y337 whole entry): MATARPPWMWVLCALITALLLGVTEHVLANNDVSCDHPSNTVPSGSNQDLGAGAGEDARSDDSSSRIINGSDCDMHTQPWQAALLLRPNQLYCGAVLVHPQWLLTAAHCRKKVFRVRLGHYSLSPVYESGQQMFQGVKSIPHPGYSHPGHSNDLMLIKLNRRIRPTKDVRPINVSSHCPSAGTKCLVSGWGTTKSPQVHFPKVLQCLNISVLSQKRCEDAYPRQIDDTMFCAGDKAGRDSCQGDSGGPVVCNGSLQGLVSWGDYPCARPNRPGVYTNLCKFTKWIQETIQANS
Kind of data set: Inhibition of KLK5 (unknown origin) expressed in Pichia pastoris pre-incubated for 10 mins before Boc-ValProArg-AMC substrate addition and measured after 30 mins by fluorescence based assay.

Data set [9] concerns the target Kallikrein-5 (Homo sapiens) (UniProt Q9Y337). Kind of data set: Binding affinity to KLK5 in human VCAP cells conditioned medium at 50 uM pre-incubated for 30 mins by activity-based probe based in-gel fluorescence assay. It counts as cell-based.
The target in data set [10] is T8, Kallikrein-4 (Homo sapiens, UniProt Q9Y5K2). Kind of data set: Binding affinity to recombinant KLK4 (unknown origin) at 50 uM pre-incubated with conditioned medium for 30 mins by activity-based probe based in-gel fluorescence assay.
Data set [11] deals with T3, Trypsin. Kind of data set: Binding affinity to recombinant trypsin (unknown origin) at 50 uM pre-incubated with conditioned medium for 30 mins by activity-based probe based in-gel fluorescence assay. It counts as protein assay.
The target in data set [12] is T8, Kallikrein-4. As to the kind of experiment: Inhibition of N-terminal FLAG-tagged and C-terminal His tagged pro-KLK4 (unknown origin) expressed in Escherichia coli in presence of thermolysin pre-incubated for 10 mins before Boc-FSR-AMC substrate addition and measured after 20 mins by fluorescence based assay.
The subject of data set [13] is Detroit 562. Kind of data set: Effect on cell proliferation of human Detroit 562 cells at 100 to 500 nM incubated for 48 hrs by BrdU incorporation assay. The data set is classed as ADME, cell-based. Conditions: detroit 562, 48 h, 0.5 µM. In general terms: Dividing cells build labelled thymidine or BrdU into new DNA.
Data set [14] relates to Detroit 562. Kind of data set: Effect on EMT switch in human Detroit 562 cells at 100 to 500 nM incubated for 48 hrs. It counts as ADME, cell-based. The following applies: detroit 562, 48 h, 0.5 µM.
Data set [15] has as its target T9, Prostate-specific antigen (Homo sapiens) (UniProt P07288).
T9 sequence (whole entry): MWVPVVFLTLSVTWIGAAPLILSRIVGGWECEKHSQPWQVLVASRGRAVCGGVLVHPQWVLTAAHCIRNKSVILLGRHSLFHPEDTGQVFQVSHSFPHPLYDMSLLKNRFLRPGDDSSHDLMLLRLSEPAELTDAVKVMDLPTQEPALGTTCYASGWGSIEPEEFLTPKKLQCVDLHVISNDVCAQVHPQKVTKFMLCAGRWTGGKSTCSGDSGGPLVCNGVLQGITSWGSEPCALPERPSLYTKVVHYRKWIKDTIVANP
Kind of data set: Binding affinity to KLK3 in human LNCAP cells conditioned medium at 50 uM pre-incubated for 30 mins by activity-based probe based in-gel fluorescence assay. It counts as cell-based.

Data set [16] has as its system CAL-27. Kind of data set: Effect on EMT switch in human CAL27 cells at 100 to 500 nM incubated for 48 hrs. Conditions: cal-27, 48 h, 0.5 µM. The data set is classed as ADME, cell-based.
Data set [17] addresses T2, Kallikrein-7. Kind of data set: Binding affinity to recombinant KLK7 (unknown origin) at 50 uM pre-incubated with conditioned medium for 30 mins by activity-based probe based in-gel fluorescence assay.
Target sequence in this assay (P49862 30-253 limits assumed): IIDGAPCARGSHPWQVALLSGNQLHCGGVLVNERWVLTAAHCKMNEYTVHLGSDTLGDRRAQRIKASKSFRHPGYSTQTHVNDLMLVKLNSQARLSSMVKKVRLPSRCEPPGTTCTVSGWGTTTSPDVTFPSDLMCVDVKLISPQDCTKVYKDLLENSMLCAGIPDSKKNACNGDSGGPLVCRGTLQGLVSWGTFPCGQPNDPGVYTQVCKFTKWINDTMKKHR
Data set [18] has as its system CAL-27. As to the kind of experiment: Effect on cell proliferation of human CAL27 cells at 100 to 500 nM incubated for 48 hrs by BrdU incorporation assay. Conditions: cal-27, 48 h, 0.5 µM. The data set is classed as ADME, cell-based.
Data set [19] addresses T1, Kallikrein-6. Kind of data set: Inhibition of recombinant human KLK6 assessed as Kinact/Ki ratio using Boc-QAR-AMC substrate.
Data set [20] concerns the target T1, Kallikrein-6. Kind of data set: Inhibition of KLK6 in human FaDu cells assessed as reduction in cell proliferation at 300 nM incubated for 48 hrs by BrdU incorporation assay. It counts as cell-based. The method in brief:
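FaDu cells treated daily for 48 h. Proliferation read as BrdU incorporation; average of 5 independent experiments ± standard deviation.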

The structures appear in SMILES notation. Active and inactive are the calls of the source. No cut-off for these calls is given here.

T8 sequence (Q9Y5K2 whole entry): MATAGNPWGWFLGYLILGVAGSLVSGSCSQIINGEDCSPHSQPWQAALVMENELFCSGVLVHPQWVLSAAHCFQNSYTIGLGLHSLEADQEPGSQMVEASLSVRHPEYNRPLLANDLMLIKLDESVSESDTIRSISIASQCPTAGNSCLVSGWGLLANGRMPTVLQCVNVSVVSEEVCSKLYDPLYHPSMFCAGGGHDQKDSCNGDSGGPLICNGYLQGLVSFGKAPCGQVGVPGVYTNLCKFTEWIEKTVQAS

Turning to `CC(C)C[C@H](NC(=O)[C@H](CCCNC(=N)N)NC(=O)c1ccc(Cl)cc1)C(N)=O`, the Ki in data set [1] came out at 1500 nM. In other words, the single-digit micromolar range.
Consider `Cc1nn(-c2ccccc2)c(C)c1NC(=O)COC(=O)Cc1c(C)[nH]c2cc(C(=N)N)ccc12`, for which the IC50 is greater than 0.5 µM in data set [2]; less than 0.001 µM in data set [3]; greater than 0.5 µM in [5]; 0.008 µM in [6]; 210 nM in data set [7]; 130 nM in [8]. The half-life at 10 µM in [4] is 79.2 min.
With `Cc1nn(-c2ccccc2)c(C)c1NC(=O)COC(=O)Cc1c(C)[nH]c2ccccc12`, the result in data set [9], in [10], in [11], in data set [15] and in data set [17] was inactive. Further, the IC50 was 73 µM in [2]; greater than 200 µM in [12]; 21 µM in data set [3]; greater than 10 µM in [5]; 10.3 µM in [6]; greater than 10000 nM in [7]. This compound also registered an IC50 in [8] of 1100 nM. The Activity entry in data set [13], in [14], in [16] and in data set [18] was “Non-Toxic” each time. Also, the half-life at 10 µM in data set [4] is 253 min.
With `O=C(Oc1cc(Cl)ccc1Cl)c1cc2cc(Cl)ccc2oc1=O`, the Ratio in [19] is 131 M⁻¹ s⁻¹.
With `Cc1nn(-c2ccccc2)c(C)c1NC(=O)COC(=O)Nc1c(C)[nH]c2ccccc12`, in data set [20], the outcome was inactive.
